What was measured:
[1] = (§1) Cytotoxicity against mouse L929 cells after 24 to 48 hrs; assay type: cell-based; details: L929 cells
In short: (§2)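 Monolayers at 37 °C, 5% CO₂; growth medium (L929: Eagle's MEM, EPT: Medium 199; both with 10% calf embryo serum and kanamycin, plus glutamine for L929) replaced by maintenance medium with 5% newborn calf serum holding compound at 1–1000. Read at 24–48 h after 0.5% crystal violet/70% ethanol staining, 540/620 nm. CC₅₀ = 50% monolayer destruction, given as −lg (M), confidence interval at P < 0.05.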

[2] = Cytotoxicity against pig EPT cells after 24 to 48 hrs; assay type: cell-based, Sus scrofa; details: for CC50: EPT cells; for pCC50: ept; in short: as §2
[3] = system: Vesicular stomatitis virus; assay: Antiviral activity against Vesicular stomatitis virus infected in mouse L929 cells assessed as inhibition of virus-induced cytopathic effect treated immediately after viral infection measured after 24 hrs; assay type: functional, organism-based; details: L929, 24 h
In short: (§3)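 VSV grown in EPT or L929 cells to about 10⁶ ID₅₀/0.1 mL. Compounds in serial double dilution were added to cell monolayers at 37 °C, 5% CO₂, either 24 h before infection (preventive) or immediately after it (therapeutic). VSV was then added and cultures held 24 h. Cytopathic effect was scored microscopically. IC₅₀ is reported as −lg molar concentration giving 50% inhibition of cytopathic action, with confidence interval at P < 0.05.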

[4] = system: Vesicular stomatitis virus; assay: Antiviral activity against Vesicular stomatitis virus in mouse L929 cells assessed as inhibition of virus-induced cytopathic effect treated 24 hrs before viral infection measured after 24 hrs; assay type: functional, organism-based; in short: as §3
[5] = system: Vesicular stomatitis virus; assay: Antiviral activity against Vesicular stomatitis virus infected in EPT cells assessed as inhibition of virus-induced cytopathic effect treated immediately after viral infection measured after 24 hrs; assay type: functional, organism-based; in short: as §3
[6] = system: Vesicular stomatitis virus; assay: Antiviral activity against Vesicular stomatitis virus in EPT cells assessed as inhibition of virus-induced cytopathic effect treated 24 hrs before viral infection measured after 24 hrs; assay type: functional, organism-based; in short: as §3
[7] = system: L929; assay: Induction of IFN activity in mouse L929 cells assessed as interferon titer at 1.1 uM after 24 hrs by microscopical method; assay type: functional
In short: (§4)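 Compounds were added to murine fibroblast L929 or piglet testicular EPT cells. Supernatant was taken after 24 and 48 h at 37 °C, 5% CO₂. IFN titers in the supernatant were then determined on L929 and EPT cell cultures.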

[8] = Induction of IFN activity in pig EPT cells assessed as interferon titer at 1.5 uM after 24 hrs by microscopical method; assay type: functional, Sus scrofa; in short: as §4
[9] = Selectivity index, CC50 for mouse L929 cells to IC50 for Vesicular stomatitis virus treated immediately after viral infection; assay type: functional
In short: (§5)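 SI = CC₅₀/IC₅₀ for each cell line and each regimen (treatment 24 h before or immediately after VSV infection). For CC₅₀, the medium on EPT or L929 monolayers was replaced with maintenance medium containing 5% newborn calf serum plus compound at 1–1000. After 24–48 h at 37 °C, 5% CO₂, cells were stained with 0.5% crystal violet in 70% ethanol and read at 540/620. CC₅₀ is the concentration giving 50% monolayer destruction.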

[10] = Selectivity index, CC50 for mouse L929 cells to IC50 for Vesicular stomatitis virus treated 24 hrs before viral infection; assay type: functional; in short: as §5
[11] = Selectivity index, CC50 for […] EPT cells to IC50 for Vesicular stomatitis virus treated immediately after viral infection; assay type: functional; in short: as §5
[12] = Selectivity index, CC50 for pig EPT cells to IC50 for Vesicular stomatitis virus treated 24 hrs before viral infection; assay type: functional; in short: as §5
[13] = Ratio of tilorone CC50 for […] EPT cells to IC50 for Vesicular stomatitis virus treated 24 hrs before viral infection over compound CC50 for […] EPT cells to IC50 for Vesicular stomatitis virus treated 24 hrs before viral infection
[14] = system: L929; assay: as §1; assay type: cell-based; details: l929; in short: as §2

Compound	CC50 [1] [µM]	CC50 [2] [µM]	IC50 [3] [µM]	IC50 [4] [µM]	IC50 [5] [µM]	IC50 [6] [µM]	Activity [7]	Activity [8]	Ratio CC50/IC50 [9]	Ratio CC50/IC50 [10]	Ratio CC50/IC50 [11]	Ratio CC50/IC50 [12]	pCC50 [2]	Ratio [13]	pCC50 [14]
CN1CCN(CCn2c3ccccc3c3nc4ccccc4nc32)CC1	97.7	81.3	4.79	1.38	4.68	1.45	4	32	46	71	17	57			
c1ccc2nc3c(nc2c1)c1ccccc1n3CCN1CCCC1	75.9	162	2.24	1.32	4.07	2.69	32	64	468	59	40	60			
CC1CCN(CCn2c3ccccc3c3nc4ccccc4nc32)CC1	575		2.29	1.62	20	1.58	8	32	78	358	142	1783	2.55	20	
CCCN(CCC)CCn1c2ccccc2c2nc3ccccc3nc21	219	148	3.55	1.29	6.61	2.69	8	32	158	169	23	55			
CN(C)CCn1c2ccccc2c2nc3ccccc3nc21	91.2	81.3	11.2	1.45	9.55	1.45	16	32	58	63	9	56			
c1ccc2nc3c(nc2c1)c1ccccc1n3CCN1CCCCCC1	145	132	3.8	1.29	7.94	2.69	64	32	62	110	17	49			
c1ccc2nc3c(nc2c1)c1ccccc1n3CCN1CCOCC1			4.47	1.62		1.62	8	16	17	659		1258	2.69	15	2.97
CCN(CC)CCn1c2ccccc2c2nc3ccccc3nc21	646	457	2.19	1.29	6.17	3.39	64	32	79	499	76	139			
CCN(CC)CCOc1ccc2c(c1)C(=O)c1cc(OCCN(CC)CC)ccc1-2.Cl.Cl [TILORONE HYDROCHLORIDE]	112	107	13.8	1.45	13.5	1.32	32	32	10	80	10	80			
c1ccc2nc3c(nc2c1)c1ccccc1n3CCN1CCCCC1	178	933	2.57	1.35	5.62	2.88	64	32	224	132	164	323			
CCCCN(CC)CCn1c2ccccc2c2nc3ccccc3nc21	174	83.2	3.39	3.16	13.2	13.2	8	8	27	54	6	6			
CC1CCCCN1CCn1c2ccccc2c2nc3ccccc3nc21 (stereo unspecified)	234	398	1.91	1.26	4.07	2.63	32	32	74	185	98	149			
CCCCN(C)CCn1c2ccccc2c2nc3ccccc3nc21	562	204	2.34	1.45	4.79	3.02	16	32	41	388	43	68			
